Assay results from PMC11757988 (Scientific Reports, 2025).

Legend:
[1] = Thermogravimetric analysis; type: physicochemical; conditions: TGA
How it was run: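 Samples of about 5 mg in platinum pans heated from 5 °C to 900 °C at 10 °C per min under nitrogen flowing at 60 mL per min; percentage weight loss recorded against temperature.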

[2] = In vivo pharmacokinetic study, intravenous; design: species or system female Wistar rats; conditions: rat
How it was run: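 Eight-week-old female Wistar rats (250 ± 10 g), single i.v. dose of test compound solution at 10 mg/kg (nanoparticles at equivalent dose), saline control group. Tail-vein blood (300 µL) at 1–38 h into heparinized tubes; plasma by chilled centrifugation; acetonitrile protein precipitation, nitrogen drying, methanol reconstitution; HPLC-UV with plasma calibration 0.5–20 µg/mL; mean ± SD, n = 6.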

[3] = Blood compatibility study; type: cell-based; conditions: rat, heparinized whole blood
How it was run: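 Rat heparinized blood (0.2 mL) added to 3 mL normal saline containing test material at 1000 µg/mL, saline-only negative and distilled-water positive controls; 1 h at 37 °C with shaking; centrifuged 6000 rpm, 20 min; filtered supernatant read at 545 nm for released hemoglobin; activity = (sample − negative control absorbance)/positive control absorbance.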

[4] = female, Wistar, plasma, iv, 10 mg/kg
[5] = i.v., DZ 10 mg/kg equivalent, n = 6, listed as DZ-Solution

O=c1c(-c2ccc(O)cc2)coc2cc(O)ccc12 [DZ, daidzein]
Temperature at which decomposition started [1]: 340–350 °C
MRT inf [2, 4]: 2.97 ± 0.95 h
Tmax [2, 4]: 1 ± 0.78 h
AUC(0-inf) ([2]; female, Wistar, plasma, iv, 10 mg/kg, AUC0−∞, DZ 10 mg/kg equivalent, n = 6): 2300 µg·h/mL
Cmax ([2]; female, Wistar, plasma, iv, 10 mg/kg, C max, DZ 10 mg/kg equivalent, n = 6): 382 µg/mL
half-life ([2]; female, Wistar, plasma, iv, 10 mg/kg, t1/2, rat, DZ 10 mg/kg equivalent, n = 6): 3.45 h
AUC0−∞ [2, 5]: 2299.73 ± 0.67 µg·h/mL
C max [2, 5]: 381.59 ± 1.12 µg/mL
t1/2 [2, 5]: 3.44 ± 0.44 h
hemolysis at 1 h, 1000 µg/mL [3]: 0.98 ± 0.14%
